According to ChEMBL document CHEMBL3739258, “Click-based synthesis of bromotyrosine alkaloid analogs as potential anti-biofilm leads for SAR studies” (Bioorg Med Chem Lett, 2015):

Legend:
[1] = tested on: Pseudoalteromonas lipolytica; assay: Antibiofilm activity against Pseudoalteromonas lipolytica TC8 assessed as microbial adhesion at 200 uM after 15 hrs by Syto61 based-fluorescence analysis relative to control; type: functional
Method in brief: (§1)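 Cells grown in VNSS at 20 °C to stationary phase, centrifuged, and resuspended in sterile artificial seawater to OD600 0.2–0.4. Suspension incubated with compound at 200 µM in triplicate for 15 h at 20 °C. Loose cells removed with three washes in 36 g/L NaCl. Attached cells stained 10 min at room temperature with 40 µmol/L Syto 61, then washed and the stain solubilised. Fluorescence read at ex 615/em 670 nm against untreated adhesion-control wells.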

Pseudoalteromonas ulvae [2] = assay: Antibiofilm activity against Pseudoalteromonas ulvae TC14 assessed as microbial adhesion at 200 uM after 15 hrs by Syto61 based-fluorescence analysis relative to control; type: functional; method in brief: as §1
Paracoccus sp. [3] = assay: Antibiofilm activity against Paracoccus sp. 4M6 assessed as microbial adhesion at 200 uM after 15 hrs by Syto61 based-fluorescence analysis relative to control; type: functional; method in brief: as §1
[4] = Toxicity in Paracoccus sp. 4M6 assessed as growth inhibition at 100 uM after 15 hrs by Syto61 based-fluorescence analysis relative to control
[5] = Toxicity in Pseudoalteromonas lipolytica TC8 assessed as growth inhibition at 100 uM after 15 hrs by Syto61 based-fluorescence analysis relative to control
[6] = tested on: Pseudoalteromonas lipolytica; assay: Antibiofilm activity against Pseudoalteromonas lipolytica TC8 assessed as reduction in adhesion after 15 hrs by Syto61 based-fluorescence analysis relative to control; type: functional; settings: TC8, 15 h
Method in brief: (§2)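 Adhesion assay: cells from a 20 °C VNSS stationary-phase culture were resuspended in artificial seawater (OD600 0.2–0.4). They were exposed to a range of compound concentrations in triplicate for 15 h at 20 °C, then washed with 36 g/L NaCl and stained 10 min with 40 µmol/L Syto 61. Fluorescence was read at ex 615/em 670 nm relative to bacteria-only controls. EC50 came from dose-response curve fitting.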

Pseudoalteromonas ulvae [7] = assay: Antibiofilm activity against Pseudoalteromonas ulvae TC14 assessed as reduction in adhesion after 15 hrs by Syto61 based-fluorescence analysis relative to control; type: functional; settings: TC14, 15 h; method in brief: as §2
Paracoccus sp. [8] = assay: Antibiofilm activity against Paracoccus sp. 4M6 assessed as reduction in adhesion after 15 hrs by Syto61 based-fluorescence analysis relative to control; type: functional; settings: Paracoccus sp. (in: a-proteobacteria), 4M6, 15 h; method in brief: as §2
[9] = Toxicity in Pseudoalteromonas lipolytica TC8 assessed as effect on viability at 100 uM after 6 hrs by resazurin-staining assay relative to control
Method in brief: (§3)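 Strains grown in VNSS at 20 °C. Bacterial suspension added to VNSS wells containing compound at 100 µM, triplicate, with solvent and untreated controls. OD600 followed hourly for 6 h. Resazurin was then added and fluorescence read after 2 h. Percent viability was calculated as in the Syto 61 adhesion assay.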

[10] = Toxicity in Paracoccus sp. 4M6 assessed as effect on viability at 100 uM after 6 hrs by resazurin-staining assay relative to control; method in brief: as §3
[11] = Toxicity in Pseudoalteromonas ulvae TC14 assessed as effect on viability at 100 uM after 6 hrs by resazurin-staining assay relative to control; method in brief: as §3
[12] = Toxicity in Pseudoalteromonas ulvae TC14 assessed as growth inhibition at 100 uM after 15 hrs by Syto61 based-fluorescence analysis relative to control

| SMILES | Activity [1] [%] | Activity (Pseudoalteromonas ulvae [2]) [%] | Activity (Paracoccus sp. [3]) [%] | Activity [4] | Activity [5] | EC50 [6] [µM] | EC50 (Pseudoalteromonas ulvae [7]) [µM] | EC50 (Paracoccus sp. [8]) [µM] | Activity [9] | Activity [10] | Activity [11] | Activity [12] |
| --- | --- | --- | --- | --- | --- | --- | --- | --- | --- | --- | --- | --- |
| COc1ccc(Cn2cc(C(=O)NCCCN)nn2)cc1Br.O=C(O)C(F)(F)F | >75 | >75 | >75 | – | – | – | – | – | – | – | – | – |
| COc1ccc(Cn2cc(C(=O)NCCCCNC(=N)N)nn2)cc1Br.O=C(O)C(F)(F)F | >75 | >75 | >75 | – | – | – | – | – | – | – | – | – |
| O=C(NCCc1ccc(O)cc1)c1cn(CCc2ccc(O)c(Br)c2)nn1 | 35 | 31.4 | 43.4 | Non-toxic | Non-toxic | 113 | 69.3 | 156 | Non-toxic | Non-toxic | Non-toxic | – |
| O=C(NCCc1cc(Br)c(O)c(Br)c1)c1cn(CCc2cc(Br)c(O)c(Br)c2)nn1 | 40.32 | 29.3 | 38.7 | Non-toxic | Non-toxic | 96 | 26.6 | 83.2 | Non-toxic | Non-toxic | Non-toxic | – |
| COc1ccc(CCn2cc(C(=O)NCCc3ccc(O)cc3)nn2)cc1Br | 35 | 18.7 | 28.2 | Non-toxic | Non-toxic | 104 | 32.6 | 72.9 | Non-toxic | Non-toxic | Non-toxic | – |
| O=C(NCCc1ccc(O)cc1)c1cn(CCc2ccc(O)cc2)nn1 | 43 | 16 | 44.5 | Non-toxic | Non-toxic | 170 | 72.9 | 196 | Non-toxic | Non-toxic | Non-toxic | – |
| COc1ccc(Cn2cc(C(=O)NCCc3cnc[nH]3)nn2)cc1Br | >75 | >75 | >75 | – | – | – | – | – | – | – | – | – |
| COc1ccc(CCn2cc(C(=O)NCCc3cc(Br)c(O)c(Br)c3)nn2)cc1Br | 29.7 | 5.9 | 28.8 | Non-toxic | Non-toxic | 67.8 | 8.8 | 40.7 | Non-toxic | Non-toxic | Non-toxic | Toxic |
| CC1(C)S[C@@H]2[C@H](NC(=O)[C@H](N)c3ccccc3)C(=O)N2[C@H]1C(=O)O [AMPICILLIN] | 8.9 | 4.9 | 33.9 | Toxic | Toxic | 17.9 | 9.3 | 144 | Toxic | Toxic | Toxic | – |
| COc1ccc(CCn2cc(C(=O)NCCCCNC(=N)N)nn2)cc1Br.O=C(O)C(F)(F)F | >75 | >75 | >75 | – | – | – | – | – | – | – | – | – |
| COc1ccc(Cn2cc(C(=O)NCCCNC(=N)N)nn2)cc1Br.O=C(O)C(F)(F)F | >75 | >75 | >75 | – | – | – | – | – | – | – | – | – |
| COc1ccc(CCn2cc(C(=O)NCCCN)nn2)cc1Br.O=C(O)C(F)(F)F | >75 | >75 | >75 | – | – | – | – | – | – | – | – | – |
| COc1ccc(CCn2cc(C(=O)NCCc3cnc[nH]3)nn2)cc1Br | >75 | >75 | >75 | – | – | – | – | – | – | – | – | – |
| COc1ccc(Cn2cc(C(=O)NCCCCN)nn2)cc1Br.O=C(O)C(F)(F)F | >75 | >75 | >75 | – | – | – | – | – | – | – | – | – |
| COc1ccc(CCn2cc(C(=O)NCCN)nn2)cc1Br.O=C(O)C(F)(F)F | >75 | >75 | >75 | – | – | – | – | – | – | – | – | – |
| COc1ccc(Cn2cc(C(=O)NCCNC(=N)N)nn2)cc1Br.O=C(O)C(F)(F)F | >75 | >75 | >75 | – | – | – | – | – | – | – | – | – |
| COc1ccc(CCn2cc(C(=O)NCCCCN)nn2)cc1Br.O=C(O)C(F)(F)F | >75 | >75 | >75 | – | – | – | – | – | – | – | – | – |
| COc1ccc(CCn2cc(C(=O)NCCCNC(=N)N)nn2)cc1Br.O=C(O)C(F)(F)F | >75 | >75 | >75 | – | – | – | – | – | – | – | – | – |
| COc1ccc(Cn2cc(C(=O)NCCN)nn2)cc1Br.O=C(O)C(F)(F)F | >75 | >75 | >75 | – | – | – | – | – | – | – | – | – |
| COc1ccc(Cn2cc(C(=O)NCCc3cc(Br)c(O)c(Br)c3)nn2)cc1Br | 40 | 23.3 | 37.9 | Non-toxic | Non-toxic | 124 | 40.2 | 84 | Non-toxic | Non-toxic | Non-toxic | – |
| O=C(NCCc1cnc[nH]1)c1cn(CCc2ccc(O)c(Br)c2)nn1 | >75 | >75 | >75 | – | – | – | – | – | – | – | – | – |
| O=C(NCCc1cnc[nH]1)c1cn(CCc2ccc(O)cc2)nn1 | >75 | >75 | >75 | – | – | – | – | – | – | – | – | – |
| COc1ccc(Cn2cc(C(=O)NCCc3ccc(O)cc3)nn2)cc1Br | 38.3 | 20.7 | 31.2 | Non-toxic | Non-toxic | 134 | 40 | 97.3 | Non-toxic | Non-toxic | Non-toxic | – |
| COc1ccc(CCn2cc(C(=O)NCCNC(=N)N)nn2)cc1Br.O=C(O)C(F)(F)F | >75 | >75 | >75 | – | – | – | – | – | – | – | – | – |
